# Assay outcomes (PubChem)
# Hits are enriched below; roughly 3.4% of the tested compounds scored in any of these assays.
# CHRM1 agonist – human M1 muscarinic receptor agonism; CHO-K1 hM1, Fluo-8 calcium fluorescence, agonist mode; 0% DMSO, 100% acetylcholine EC100; activation, % at 3 µM; 0.33% of 360,000 active;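 active = activation above the run's mean compound activation plus 3 SD, cut at about 16% in these data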;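 note: peak over basal fluorescence ratio within a 140 s kinetic read after compound addition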
# Target sequence (P11229 whole entry, looked up): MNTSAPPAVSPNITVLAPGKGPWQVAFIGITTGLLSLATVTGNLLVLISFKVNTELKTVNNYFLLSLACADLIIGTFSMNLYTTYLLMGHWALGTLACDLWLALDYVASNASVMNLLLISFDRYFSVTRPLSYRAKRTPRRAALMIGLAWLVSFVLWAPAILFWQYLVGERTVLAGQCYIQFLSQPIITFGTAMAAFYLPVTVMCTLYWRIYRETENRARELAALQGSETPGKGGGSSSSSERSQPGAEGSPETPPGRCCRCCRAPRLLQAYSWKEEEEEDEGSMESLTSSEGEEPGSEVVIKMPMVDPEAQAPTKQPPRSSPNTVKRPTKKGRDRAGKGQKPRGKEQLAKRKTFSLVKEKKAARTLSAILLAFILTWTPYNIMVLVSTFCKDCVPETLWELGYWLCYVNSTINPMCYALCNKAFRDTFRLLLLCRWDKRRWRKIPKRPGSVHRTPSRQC
# CHRM1 antagonist – blocks human M1 muscarinic receptor. inhibition, % at 3 µM. AID 588852. CHO-K1 hM1, Fluo-8 calcium fluorescence, ACh EC80 antagonist. 1.3% of 360,000 active. P11229;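 active = percent inhibition above its own plate's cutoff, namely the mean of that plate's compound wells plus 3 SD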;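 note: peak over basal fluorescence ratio during 140 s after agonist addition; 0% = ACh EC80 plus DMSO and 100% = DMSO alone without agonist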
# CHRM1 PAM – human CHRM1 positive allosteric modulation | P11229 | CHO-K1 hM1, Fluo-8 calcium fluorescence, ACh EC20; 0% = ACh EC20, 100% = maximal ACh | activation, % at 3 µM | 0.088% of 360,000 active | AID 588819; in the data active = activation above about 19%, passing the limit was not always enough
# TAAR1 antagonist – human TAAR1 antagonism; Q96RJ0; CHO RD-HGA16 TAAR1, Fluo-8 calcium fluorescence, antagonist; inhibition, % at 3 µM; 1.5% of 360,000 active;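 active = inhibition above a per-plate cutoff, the mean inhibition of test compounds on that plate plus 3 SD, cut at about 49% in these data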;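 note: 0% = DMSO plus EC80 beta-PEA response and 100% = DMSO alone without agonist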
#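 Assay system: CHO-derived RD-HGA16 cells stably expressing human TAAR1 plus Gα16. Timing: 140 s kinetic read after compound, 140 s after agonist. Technique: kinetic Fluo-8 calcium fluorescence measurement. Measure: % inhibition of agonist calcium response.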
# TAAR1 agonist – agonists of human TAAR1; activation, % at 3 µM; Q96RJ0; AID 624467; CHO RD-HGA16 TAAR1, Fluo-8 calcium fluorescence; vehicle wells 0%, saturating PEA agonist 100%; 0.99% of 360,000 active;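 active = activation above the mean activation of all test compounds in the run plus 3 SD, cut at about 38% in these data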
#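 System: CHO-derived RD-HGA16 cells with stable Gα16 and human TAAR1. Times: 17-24 h plating, Fluo-8 75 min 37 °C, 30 min RT. Measured by: calcium-sensitive Fluo-8 signal, excitation 470-495, emission 515-575 nm. Read-out basis: % activation relative to PEA EC100 response. Control set: DMSO and PEA EC100. Repeats: no replicates (n 1).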
# Active calls of the source: *; x = no result given; ! = not confirmed by another sample.
SMILES,CHRM1 agonist,CHRM1 antagonist,CHRM1 PAM,TAAR1 antagonist,TAAR1 agonist
CC(C)CNc1ccc2c(c1)OC[C@H](C)NS2(=O)=O,x,x,x,-8.9,0.9
COc1ccc(CC(=O)N2CCN(c3ccccn3)CC2)cc1OC,-2.0,-14.8,0.6,-13.4,9.7
CC(C)(C)NCC(O)COc1c(F)cc(Br)cc1F (stereo unspecified),-6.3,4.2,-3.7,-3.1,9.4
COc1cc(C2Nc3ccccc3C(=O)N2NS(C)(=O)=O)c([N+](=O)[O-])cc1OC (stereo unspecified),-3.1,-4.0,27.3*,3.5,4.8
O=C(Nc1ccncc1)C1CCN(S(=O)(=O)c2ccc(Cl)c(C(F)(F)F)c2)CC1,0.6,1.3,-1.4,2.9,48.1*
C[C@@H]1CN([C@@H](C)CO)C(=O)CCCn2cc(nn2)CO[C@H]1CN(C)C(=O)C1CC1,x,x,x,-12.1,2.2
CC(C)Oc1ccc(OCCCN2CCCCCC2)cc1,-6.8,35.6*,-20.3,9.9,9.4
Clc1cc(Cl)cc(CN2CCN(c3ncc(Cc4ccccc4)cn3)CC2)c1,x,x,x,-40.4,0.3
O=C(NCCN1CCC(n2c(=O)[nH]c3ccccc32)CC1)c1cccc2c1-c1ccccc1C2=O,x,x,x,59.4*,9.6
CCCN(CCC)S(=O)(=O)c1ccc(C(=O)N2CCC(=O)c3ccccc32)cc1,-2.2,18.0,-9.4,59.7*,7.0
COc1ccc(OCC(=O)Nc2ccc(N3CCN(C(=O)c4ccccc4)CC3)c(Cl)c2)cc1,6.3,36.4*,-13.7,33.9,3.8
O=C(Nc1ccccc1-c1ccccc1)NC1CC2CCCC(C1)N2CCc1ccccc1 (stereo unspecified),-10.4,24.2,-29.3,-2.5,0.3
COc1cccc(CN(C)C(=O)c2cc(COc3ccc4ncccc4c3)on2)c1,-1.6,49.9*,-18.5,44.8,10.8
CC(C)(C)S(=O)N1C[C@H]2CC(=O)C=C2[C@@H]1CCO (stereo partly specified),x,x,x,-14.1,3.4
Nc1nc2c(ncn2[C@@H]2O[C@H](C(=O)N[C@H](Cc3ccccc3)C(=O)NCc3ccccc3)[C@@H](O)[C@H]2O)c(=O)[nH]1,x,x,x,-2.8,0.7
O=C(COc1ccccc1)Nc1cccc(-c2ccc(N3CCOCC3)nn2)c1,-0.6,-0.3,2.2,49.0*,10.4
C[C@H](O)[C@@H]1CN2CCc3ccc(-c4ccc5c(c4)OCO5)cc3[C@@H]2C[C@@H]1N(C)Cc1cc(Cl)cc(Cl)c1,x,x,x,-10.6,0.5
COC(=O)[C@]12C[C@H](CC(=O)NCc3cccs3)C(=O)N(Cc3ccccc3)C1=C[C@H](C(C)C)O[C@@H]2C1CC1,x,x,x,-45.1,-3.0
O=C1c2ccccc2C(c2nnnn2-c2ccc3c(c2)OCCO3)N1CCCn1ccnc1 (stereo unspecified),x,x,x,-10.2,0.5
N#CC1=C(N)NC(SCC(=O)c2ccc(Cl)cc2)=C(C#N)C12CCCC2,4.8,3.0,-2.8,51.1*,9.7
COc1cc(C(=O)Nc2nccs2)c(Br)c(OC)c1OC,0.9,15.2,-4.5,51.4*,15.9
CC(C)CC1CCCCC1OC(=O)C[N+]1(C)CCCCC1 (stereo unspecified),-14.2,95.5*,-35.6,-3.4,13.8
COc1ccccc1NC(=O)CN1CCN(CC(=O)Nc2ccc(F)cc2)CC1,-5.7,-8.8,5.1,-1.2,6.0
Cc1cccc(OCC(=O)Nc2ccc(N3CCN(C(=O)c4ccco4)CC3)cc2)c1,4.3,13.6,-18.2,56.2*,16.1
C=CCn1c(SC(C)C(=O)NC2(C#N)CCCCC2)nnc1-c1ccc(OC)cc1 (stereo unspecified),-3.3,33.0*,-8.8,7.3,1.3
SMILES,CHRM1 agonist,CHRM1 antagonist,CHRM1 PAM,TAAR1 antagonist,TAAR1 agonist
CCOC(=O)C1CCCN(C(=O)c2ccc(CS(=O)(=O)c3ccc(C)cc3)o2)C1 (stereo unspecified),56.1*,30.2,-30.8,x,x
CCCn1nnnc1NCc1ccc(N(CC)CC)cc1,-7.2,-3.5,0.8,-9.8,-0.2
CCOC(=O)c1ccn(CSc2c(F)c(F)cc(F)c2F)n1,-2.4,33.5*,-14.3,-11.9,19.6
O=C(NCCn1cc(SCc2ccccc2F)c2ccccc21)c1c(F)cccc1F,-4.5,31.7*,-19.5,82.7*,2.0
COc1cccc(CN2CCC(C(=O)Nc3ccc(-c4cccc(C)c4)cc3)CC2)c1O,-0.4,-7.4,6.1,12.4,37.9*
COC(=O)[C@@H]1CCCN1C(=O)c1ccc(OC2CCN(Cc3ccccn3)CC2)cc1,-3.8,-21.9,27.6*,-6.2,1.4
O=C(N/N=C/c1cccnc1)c1ccc(NC(=O)C(c2ccccc2)c2ccccc2)cc1,-2.4,7.5,-6.8,57.1*,8.0
COc1ccc(C(=O)C2CCCN(C3Cc4ccccc4C3)C2)c(OC)c1 (stereo unspecified),-14.5,28.9*,-30.7,-2.9,0.7
Cc1cccc2c1N(CCOc1ccc(C(C)(C)C)cc1)C(=O)C2=O,20.9*,-0.8,-7.1,41.9,4.1
Cc1ccc(C(=O)Nc2ccc(C(=O)/C=C/c3cccs3)cc2)cc1,-0.6,-7.9,12.0,10.3,0.1
CCOC(=O)N1CCN(c2ncnc3c2[nH]c2ccc(OC)cc23)CC1,1.5,3.9,8.7,5.1,6.4
CC(C)C[C@@H]1NC(=O)[C@@H]2CSCCS(=O)(=O)N2C1=O,x,x,x,-1.9,1.1
CCOC(=O)C1CCCN(C(=O)COc2ccc(S(=O)(=O)N3CCOCC3)cc2)C1 (stereo unspecified),31.3*,11.2,-4.1,4.4,15.0
CC(C)[C@H](NC(=O)OCc1ccccc1)C(=O)OCc1cc(=O)oc2cc(O)ccc12,1.5,19.7,-12.2,53.8*,5.3
CCC1(c2ccccc2)NC(=O)N(CC(=O)Nc2cc(S(=O)(=O)N3CCCCCC3)ccc2OC)C1=O (stereo unspecified),0.3,32.3*,-6.0,69.7*,15.3
O=C(NCCN1CCC(n2c(=O)[nH]c3ccccc32)CC1)c1ccc(F)cc1F,x,x,x,6.2,2.0
COc1ccc(CN2CCCC(C(=O)c3ccc(Cl)cc3)C2)cc1Cn1cccn1 (stereo unspecified),-7.7,58.5*,-26.2,-8.8,1.5
C=C1C[C@@H]2C[C@@H]2CN(S(=O)(=O)c2ccc(C)cc2)[C@@H]1COCc1ccccc1,x,x,x,46.0,-0.7
COC(=O)[C@]12C[C@H](CC(=O)NCc3ccc(C)o3)C(=O)N(CCC3=CCCCC3)C1=C[C@H](COCc1ccccc1)O[C@@H]2C,x,x,x,-22.6,-0.4
OCCC1CN(CC(c2ccccc2)c2ccccc2)CCN1C1CCCC1 (stereo unspecified),-14.4,26.8*,-32.2,-2.6,-0.6
COc1ccc(-c2noc(CCC(=O)N3CCN(c4cccc(C(F)(F)F)c4)CC3)n2)cc1,-1.8,5.2,-6.1,32.3,6.5
COc1cc(OC)cc(N(C(=O)CNC(=O)c2cccs2)C(C(=O)NCC2CCCO2)c2ccccc2)c1 (stereo unspecified),-0.7,-5.8,-0.6,38.7,15.5
